Legend:
[1] = target: T1, Alpha-1D adrenergic receptor (Rattus norvegicus) (UniProt P23944); test: Functional agonism of the compounds to constrict tissue containing the alpha-1D adrenergic receptor in rat aorta; assay type: tissue-based
T1 sequence (whole entry): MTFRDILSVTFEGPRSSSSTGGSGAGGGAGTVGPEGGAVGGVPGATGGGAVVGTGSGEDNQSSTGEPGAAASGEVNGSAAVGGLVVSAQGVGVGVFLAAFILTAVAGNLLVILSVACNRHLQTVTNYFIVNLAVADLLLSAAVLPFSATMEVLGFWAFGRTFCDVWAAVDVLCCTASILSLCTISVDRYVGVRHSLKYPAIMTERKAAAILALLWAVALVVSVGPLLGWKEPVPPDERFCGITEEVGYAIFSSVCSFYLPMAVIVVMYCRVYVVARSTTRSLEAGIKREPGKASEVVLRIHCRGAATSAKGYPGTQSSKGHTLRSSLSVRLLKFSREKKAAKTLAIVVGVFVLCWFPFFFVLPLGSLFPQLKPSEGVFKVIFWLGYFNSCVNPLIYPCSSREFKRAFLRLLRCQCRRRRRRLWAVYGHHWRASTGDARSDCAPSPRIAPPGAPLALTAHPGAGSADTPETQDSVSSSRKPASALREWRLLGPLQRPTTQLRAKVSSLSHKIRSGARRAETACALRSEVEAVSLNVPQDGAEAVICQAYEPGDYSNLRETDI
In short: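 Agonist dose–response curves were run on isolated tissue: rabbit urethra for α1A, rat spleen for α1B, and rat aorta for α1D.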

[2] = target: T1, Alpha-1D adrenergic receptor (Rattus norvegicus); test: Efficacy relative to phenylephrine (PE) constrict tissue containing the alpha-1D adrenergic receptor in rat aorta; assay type: functional, tissue-based
In short: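 α1-agonist dose–response curves in isolated tissue: rabbit urethra (α1A), rat spleen (α1B), rat aorta (α1D). Agonist potency and efficacy read from the concentration–response curves.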

[3] = Selectivity is ratio of efficacy of Alpha-1D to that of alpha-1A adrenoceptor; assay type: functional
[4] = Selectivity is ratio of efficacy of alpha-1B to that of alpha1A adrenoceptor; assay type: functional
[5] = target: T2, Alpha-1A adrenergic receptor (Rattus norvegicus, UniProt P43140); test: In vitro binding affinity towards alpha-1A adrenergic receptor of rat submaxillary gland in radioligand binding assay
T2 sequence (P43140 whole entry): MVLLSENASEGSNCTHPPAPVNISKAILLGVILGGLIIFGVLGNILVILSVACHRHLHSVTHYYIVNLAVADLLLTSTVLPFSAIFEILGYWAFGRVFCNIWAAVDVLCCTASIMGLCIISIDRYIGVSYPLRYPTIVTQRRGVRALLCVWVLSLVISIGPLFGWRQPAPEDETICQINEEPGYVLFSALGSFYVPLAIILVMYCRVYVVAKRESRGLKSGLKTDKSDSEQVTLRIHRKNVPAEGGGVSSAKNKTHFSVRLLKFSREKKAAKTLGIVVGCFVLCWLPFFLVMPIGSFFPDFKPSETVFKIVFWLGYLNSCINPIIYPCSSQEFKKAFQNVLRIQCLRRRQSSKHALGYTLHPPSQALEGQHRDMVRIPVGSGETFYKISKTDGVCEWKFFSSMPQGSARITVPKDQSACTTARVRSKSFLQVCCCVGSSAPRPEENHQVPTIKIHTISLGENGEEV
In short: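 Radioligand binding at α1 subtypes: α1A from rat submaxillary gland, α1B hamster clone, α1D rat clone. Run essentially per an earlier method.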

[6] = target: T3, Alpha-2A adrenergic receptor (Rattus norvegicus) (UniProt P22909); details: Vas deferens
T3 sequence (whole entry): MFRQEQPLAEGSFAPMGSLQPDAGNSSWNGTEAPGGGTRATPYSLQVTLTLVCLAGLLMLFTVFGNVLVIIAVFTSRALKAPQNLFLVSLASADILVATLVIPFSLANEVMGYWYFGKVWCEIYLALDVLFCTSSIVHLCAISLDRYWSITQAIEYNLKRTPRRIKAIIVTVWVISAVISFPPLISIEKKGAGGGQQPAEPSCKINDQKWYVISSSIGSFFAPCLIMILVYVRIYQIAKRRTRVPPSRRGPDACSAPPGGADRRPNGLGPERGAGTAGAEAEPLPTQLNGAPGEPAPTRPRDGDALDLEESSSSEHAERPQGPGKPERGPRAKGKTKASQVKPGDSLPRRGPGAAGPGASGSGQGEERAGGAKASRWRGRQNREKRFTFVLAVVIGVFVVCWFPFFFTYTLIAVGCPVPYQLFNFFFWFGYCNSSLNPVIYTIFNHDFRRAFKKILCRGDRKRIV

[7] = target: T4, Alpha-1B adrenergic receptor (Rattus norvegicus) (UniProt P15823); test: Efficacy relative to phenylephrine (PE) to constrict tissue containing the alpha-1B adrenergic receptor in rat spleen; assay type: functional, tissue-based
T4 sequence (whole entry): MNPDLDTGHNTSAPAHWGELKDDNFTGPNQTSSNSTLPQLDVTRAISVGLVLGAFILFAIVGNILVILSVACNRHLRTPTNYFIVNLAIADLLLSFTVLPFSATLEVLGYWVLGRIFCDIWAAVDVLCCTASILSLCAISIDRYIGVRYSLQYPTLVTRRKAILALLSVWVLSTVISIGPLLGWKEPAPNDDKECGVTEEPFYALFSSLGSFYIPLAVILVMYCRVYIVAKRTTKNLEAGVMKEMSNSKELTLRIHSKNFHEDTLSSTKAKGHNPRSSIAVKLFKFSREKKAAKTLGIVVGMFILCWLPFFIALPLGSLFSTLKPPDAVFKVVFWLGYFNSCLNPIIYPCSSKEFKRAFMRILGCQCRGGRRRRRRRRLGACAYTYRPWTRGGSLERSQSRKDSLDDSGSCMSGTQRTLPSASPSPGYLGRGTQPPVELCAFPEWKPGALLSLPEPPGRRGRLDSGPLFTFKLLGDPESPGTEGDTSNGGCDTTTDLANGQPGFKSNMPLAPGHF

| Compound | pD2 [1] | Efficacy [2] | Selectivity [3] | Selectivity [4] | Log Ki [5] | pD2 [6] | Ki [5] | Efficacy [7] |
| --- | --- | --- | --- | --- | --- | --- | --- | --- |
| COc1ccc(OC)c(C(O)CN)c1 (configuration not stated) [DESGLYMIDODRINE] | 5.73 | 68% | 1 | 12 |  |  |  |  |
| O=S(=O)(CC(F)(F)F)Nc1cccc2c1CCCC2c1c[nH]cn1 (single isomer, unassigned; (+)) |  |  |  |  | -6.91 |  |  |  |
| CC(N)C(O)c1ccccc1 (configuration not stated) [PHENYLPROPANOLAMINE] | 4.12 | 91% | 0.2 | 1 |  | 5.17 | 9.77 µM |  |
| CN(c1cccc2c1CCCC2c1c[nH]cn1)S(C)(=O)=O (configuration not stated) |  |  |  |  |  |  |  | 21 |

— ChEMBL document CHEMBL1148329, “Synthesis and structure-activity studies on N-[5-(1H-imidazol-4-yl)-5,6,7,8-tetrahydro-1-naphthalenyl]methanesulfonamide, an imidazole-containing alpha(1A)-adrenoceptor agonist” (J Med Chem, 2004)
